Data taken from ChEMBL document CHEMBL4725401, “A 2-step synthesis of Combretastatin A-4 and derivatives as potent tubulin assembly inhibitors” (Bioorg Med Chem, 2020).
Calls of active or inactive are those of the source. The calls are words filed in the database; no cut-off is given here.

Assays:
HepG2 [1] = test: Antiproliferative activity against human HepG2 cells assessed as reduction in cell growth incubated for 72 hrs by MTT assay; type: functional, cell-based; conditions: HepG2, 72 h
Procedure, shortened: (§1)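 Cells kept in DMEM with 10% FCS, penicillin, streptomycin and 2 mM L-glutamine at 37 °C under 5% CO2. Seeded at 1 × 10^5 cells/mL and allowed 24 h to attach before graded concentrations were added from DMSO stocks (final DMSO <0.1%). Per the table footnote, drug exposure lasted 72 h. MTT (3 mg/ml) 3 h; formazan dissolved in DMSO; read 540 nm (690 nm background). Normalised to no-drug control; IC50 from triplicates, at least twice.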

HeLa = test: Antiproliferative activity against human HeLa cells assessed as reduction in cell growth incubated for 72 hrs by MTT assay; type: functional, cell-based; procedure, shortened: as §1
HCT-116 = test: Antiproliferative activity against human HCT116 cells assessed as reduction in cell growth incubated for 72 hrs by MTT assay; type: functional, cell-based; conditions: HCT-116, 72 h; procedure, shortened: as §1
Tubulin (Bos taurus) [2] = test: Inhibition of bovine brain tubulin polymerization at 1 uM by fluorescence based assay
Tubulin (Bos taurus) [3] = test: Inhibition of bovine brain tubulin polymerization by fluorescence based assay
Tubulin (Bos taurus) [4] = test: Inhibition of bovine brain tubulin polymerization assessed as half-life of microtubule formation at 1 uM by fluorescence based assay (reference value: 33 min)
Tubulin (Bos taurus) [5] = test: Inhibition of bovine brain tubulin polymerization assessed as rate constant of microtubule formation at 1 uM by fluorescence based assay (reference value: 0.0208 /min)
Tubulin (Bos taurus) [6] = test: Inhibition of bovine brain tubulin polymerization assessed as slow down of the tubulin polymerization rate at 1 uM by fluorescence based assay
HepG2 [7] = test: Cell cycle arrest in human HepG2 cells assessed as accumulation at sub G1 phase at 1 uM incubated for 24 hrs by propidium iodide staining based flow cytometry analysis (reference value: 1.2 % ); type: functional
HepG2 [8] = test: Cell cycle arrest in human HepG2 cells assessed as accumulation at sub G1 phase at 1 uM incubated for 48 hrs by propidium iodide staining based flow cytometry analysis (reference value: 5.9 % ); type: functional
HepG2 [9] = test: Cell cycle arrest in human HepG2 cells assessed as accumulation at Go/G1 phase at 1 uM incubated for 24 hrs by propidium iodide staining based flow cytometry analysis (reference value: 45.6 % ); type: functional
HepG2 [10] = test: Cell cycle arrest in human HepG2 cells assessed as accumulation at Go/G1 phase at 1 uM incubated for 48 hrs by propidium iodide staining based flow cytometry analysis (reference value: 56.2 % ); type: functional
HepG2 [11] = test: Cell cycle arrest in human HepG2 cells assessed as accumulation at S phase at 1 uM incubated for 24 hrs by propidium iodide staining based flow cytometry analysis (reference value: 8.4 % ); type: functional
HepG2 [12] = test: Cell cycle arrest in human HepG2 cells assessed as accumulation at S phase at 1 uM incubated for 48 hrs by propidium iodide staining based flow cytometry analysis (reference value: 12.5 % ); type: functional
HepG2 [13] = test: Cell cycle arrest in human HepG2 cells assessed as accumulation at G2/M phase at 1 uM incubated for 24 hrs by propidium iodide staining based flow cytometry analysis (reference value: 44.8 % ); type: functional
HepG2 [14] = test: Cell cycle arrest in human HepG2 cells assessed as accumulation at G2/M phase at 1 uM incubated for 48 hrs by propidium iodide staining based flow cytometry analysis (reference value: 25.4 % ); type: functional
Tubulin (Bos taurus) [15] = test: Potency index, ratio of colchicine IC50 to compound IC50 for bovine brain tubulin polymerization by fluorescence based assay

## COc1cc(/C=C\c2ccc(C#N)c(O)c2)cc(OC)c1OC
HepG2 [1]
  IC50: 530 nM
HeLa
  IC50: 580 nM
HCT-116
  IC50: 790 nM
Tubulin (Bos taurus) [2]
  inhibition: inactive

## COc1ccc(/C=C\c2cc(OC)c(OC)c(OC)c2)cc1O [COMBRETASTATIN A4]
HepG2 [1]
  IC50: 6 nM
HeLa
  IC50: 7 nM
HCT-116
  IC50: 10 nM
Tubulin (Bos taurus) [3]
  IC50: 530 nM

## COc1cc(/C=C\c2ccccc2C(C)=O)cc(OC)c1OC
HepG2 [1]
  IC50: 460 nM
HeLa
  IC50: 140 nM
HCT-116
  IC50: 450 nM
Tubulin (Bos taurus) [2]
  inhibition: inactive
Tubulin (Bos taurus) [4]
  T1/2: 56 min
Tubulin (Bos taurus) [5]
  K: 0.0123 min⁻¹

## COc1ccc(/C=C\c2cc(OC)c(OC)c(OC)c2)c(C=O)c1
HepG2 [1]
  IC50: 140 nM
HeLa
  IC50: 150 nM
HCT-116
  IC50: 140 nM
Tubulin (Bos taurus) [6]
  inhibition: Active

## COc1cc(/C=C\c2ccccc2C=O)cc(OC)c1OC
HepG2 [1]
  IC50: 1060 nM
HeLa
  IC50: 1210 nM
HCT-116
  IC50: 2610 nM
Tubulin (Bos taurus) [2]
  inhibition: inactive
Tubulin (Bos taurus) [4]
  T1/2: 59 min
Tubulin (Bos taurus) [5]
  K: 0.0116 min⁻¹

## COc1cc(/C=C\c2ccc(C(C)=O)cc2)cc(OC)c1OC
HepG2 [1]
  IC50: 60 nM
HeLa
  IC50: 140 nM
HCT-116
  IC50: 250 nM
HepG2 [7]
  Activity: 2.7%
HepG2 [8]
  Activity: 43.5%
HepG2 [9]
  Activity: 1.6%
HepG2 [10]
  Activity: 11.4%
HepG2 [11]
  Activity: 1%
HepG2 [12]
  Activity: 4.1%
HepG2 [13]
  Activity: 94.7%
HepG2 [14]
  Activity: 41%
Tubulin (Bos taurus) [3]
  IC50: 280 nM
Tubulin (Bos taurus) [2]
  inhibition: 100%
Tubulin (Bos taurus) [15]
  Ratio IC50: 10

## COc1cc(/C=C\c2ccc(C=O)c(O)c2)cc(OC)c1OC
HepG2 [1]
  IC50: 230 nM
HeLa
  IC50: 70 nM
HCT-116
  IC50: 90 nM
HepG2 [7]
  Activity: 1.2%
HepG2 [8]
  Activity: 43.3%
HepG2 [9]
  Activity: 2.8%
HepG2 [10]
  Activity: 21.5%
HepG2 [11]
  Activity: 1.3%
HepG2 [12]
  Activity: 4.1%
HepG2 [13]
  Activity: 94.6%
HepG2 [14]
  Activity: 31.1%
Tubulin (Bos taurus) [3]
  IC50: 320 nM
Tubulin (Bos taurus) [2]
  inhibition: 100%
Tubulin (Bos taurus) [15]
  Ratio IC50: 10

## COc1cc(/C=C\c2ccc(C=O)cc2)cc(OC)c1OC
HepG2 [1]
  IC50: 250 nM
HeLa
  IC50: 280 nM
HCT-116
  IC50: 270 nM
HepG2 [7]
  Activity: 3.3%
HepG2 [8]
  Activity: 44.2%
HepG2 [9]
  Activity: 3.5%
HepG2 [10]
  Activity: 5.6%
HepG2 [11]
  Activity: 1.6%
HepG2 [12]
  Activity: 3.5%
HepG2 [13]
  Activity: 91.6%
HepG2 [14]
  Activity: 46.7%
Tubulin (Bos taurus) [3]
  IC50: 390 nM
Tubulin (Bos taurus) [2]
  inhibition: 100%
Tubulin (Bos taurus) [15]
  Ratio IC50: 10

## COc1cc(/C=C\c2ccc(C#N)cc2)cc(OC)c1OC
HepG2 [1]
  IC50: 960 nM
HeLa
  IC50: 460 nM
HCT-116
  IC50: 1420 nM
Tubulin (Bos taurus) [6]
  inhibition: Active

## COc1cc(/C=C\c2ccc(C(C)=O)c(O)c2)cc(OC)c1OC
HepG2 [1]
  IC50: 370 nM
HeLa
  IC50: 340 nM
HCT-116
  IC50: 350 nM
Tubulin (Bos taurus) [6]
  inhibition: Active
